Test results as given in ChEMBL document CHEMBL1132302, “Identification of pharmacokinetically stable 3, 10-dibromo-8-chlorobenzocycloheptapyridine farnesyl protein transferase inhibitors with potent enzyme and cellular activities” (J Med Chem, 1999).

Assays:
[1] = Area under curve was determined using 0.4% Methyl cellulose (MC) as vehicle. Compound was administered orally to nude mice at a dose of 25 mg/kg; format: ADME, organism-based; parameters: dose 25 mg/kg, route oral; conditions: mouse, in vivo, po
Summary of the method: (§1)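 Nude mice were dosed at 25 mpk, intravenously or orally as the line states, in 20% aqueous hydroxypropyl-β-cyclodextrin or 0.4% aqueous methyl cellulose. Serum was sampled over 24 h. Each time point came from sera of different animals.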

[2] = Maximum concentration (Cmax) using 20%aqueous hydroxypropyl-beta-cyclodextrin (HPbetaCD) as vehicle. compound was administered orally to nude mice at a dose of 25 mg/kg; format: ADME, organism-based; parameters: dose 25 mg/kg, route oral; conditions: mouse, in vivo, po; summary of the method: as §1
[3] = Maximum concentration (Cmax) using 0.4% Methyl cellulose (MC) as vehicle. compound was administered orally to nude mice at a dose of 25 mg/kg; format: ADME, organism-based; parameters: dose 25 mg/kg, route oral; conditions: mouse, in vivo, po; summary of the method: as §1
[4] = (§2) Area under curve was determined using 20%aqueous hydroxypropyl-beta-cyclodextrin (HPbetaCD) as vehicle. Compound was administered intravenously to nude mice at a dose of 25 mg/kg; format: ADME, organism-based; parameters: dose 25 mg/kg, route intravenous; conditions: mouse, in vivo, iv; summary of the method: as §1
[5] = (§3) Area under curve was determined using 20%aqueous hydroxypropyl-beta-cyclodextrin (HPbetaCD) as vehicle. Compound was administered orally to nude mice at a dose of 25 mg/kg; format: ADME, organism-based; parameters: dose 25 mg/kg, route oral; conditions: mouse, in vivo, po; summary of the method: as §1
[6] = Maximum concentration (Cmax) using 20%aqueous hydroxypropyl-beta-cyclodextrin (HPbetaCD) as vehicle. compound was administered intravenously to nude mice at a dose of 25 mg/kg; format: ADME, organism-based; parameters: dose 25 mg/kg, route intravenous; conditions: mouse, in vivo, iv; summary of the method: as §1
[7] = (§4) Half life was administered by using 20%aqueous hydroxypropyl-beta-cyclodextrin (HPbetaCD) as vehicle to nude mice at a dose of 25mpk,; format: ADME, organism-based; conditions: mouse, in vivo, 25 mg/kg
[8] = Maximum concentration (Cmax) using 0.4% Methyl cellulose (MC) as vehicle. compound was administered intravenously to nude mice at a dose of 25 mg/kg; format: ADME, organism-based; parameters: dose 25 mg/kg, route intravenous; conditions: mouse, in vivo, iv; summary of the method: as §1
[9] = Area under curve was determined using 0.4% Methyl cellulose (MC) as vehicle. Compound was administered intravenously to nude mice at a dose of 25 mg/kg; format: ADME, organism-based; parameters: dose 25 mg/kg, route intravenous; conditions: mouse, in vivo, iv; summary of the method: as §1
[10] = (§5) Bioavailability in mouse (nude) using 20% aqueous hydroxypropyl-beta-cyclodextrin (HPbetaCD) as vehicle 25 mg/kg; format: ADME, organism-based; conditions: nude, in vivo
[11] = Bioavailability in mouse (nude) (dose 0.4% Methylcellulose (MC) as vehicle 25 mg/kg); format: ADME, organism-based; conditions: in vivo
[12] = as §3; format: organism-based; parameters: dose 25 mg/kg; summary of the method: as §1
[13] = as §2; format: organism-based; parameters: dose 25 mg/kg; summary of the method: as §1
Mus musculus = experiment: as §5; format: organism-based
[14] = as §4; format: organism-based
[15] = Area under curve was determined using 20%aqueous hydroxypropyl-beta-cyclodextrin (HPbetaCD) as vehicle. Compound was administered orally to nude mice at a dose of 25 mg/kg (run time 7 hr); format: ADME, organism-based; parameters: dose 25 mg/kg, route oral; conditions: mouse, in vivo, po
Summary of the method: (§6)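 Nude mice received 25 mpk in 20% aqueous hydroxypropyl-β-cyclodextrin, by the route the line gives. Serum was collected over a shortened 7-h run rather than 24 h. Each time point used sera from different animals.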

NIH-3T3 (Mus musculus) [16] = experiment: inhibition of tumor colony formation in soft agar
[17] = biological target: T1, Protein farnesyltransferase (Homo sapiens, UniProt P49354+P49356); experiment: Effect on Ras processing in Cos-1 monkey kidney cells expressing either H-Ras-Val 12-CVLS or H-Ras-Val12.; format: functional, cell-based, Cercopithecidae
Summary of the method: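 Ras processing was tested in Cos-1 monkey kidney cells transiently expressing H-Ras-Val12-CVLS or H-Ras-Val12. IC50 values are single-point determinations.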

[18] = Area under curve was determined using 20%aqueous hydroxypropyl-beta-cyclodextrin (HPbetaCD) as vehicle. Compound was administered intravenously to nude mice at a dose of 25 mg/kg (run time 7 hr); format: ADME, organism-based; parameters: dose 25 mg/kg, route intravenous; conditions: mouse, in vivo, iv; summary of the method: as §6
[19] = biological target: T1, Protein farnesyltransferase; experiment: Inhibition of [3H]FPP incorporation into His6-H-Ras-CVLS by farnesyl transferase; format: protein-complex assay
[20] = Percent bioavailability was administered by using 0.4% Methyl cellulose (MC) as vehicle to nude mice at a dose of 25 mg/kg (micronized sample); format: ADME, organism-based; conditions: mouse, in vivo, read-out: Bioavailabiility
Summary of the method: (§7)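 A micronized sample was given orally at 25 mpk to nude mice in 0.4% aqueous methyl cellulose. Serum was collected over 24 h, with separate animals for each time point.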

[21] = Area under curve was determined using 0.4% Methyl cellulose (MC) as vehicle. Compound was administered orally to nude mice at a dose of 25 mg/kg (micronized sample); format: ADME, organism-based; parameters: dose 25 mg/kg, route oral; conditions: mouse, in vivo, po; summary of the method: as §7
NIH-3T3 (Mus musculus) [22] = experiment: Inhibition of tumor colony formation in soft agar
[23] = biological target: T1, Protein farnesyltransferase; experiment: Inhibition of Hras Farnesyl protein transferase (FPT); format: protein-complex assay
[24] = Maximum concentration (Cmax) using 0.4% Methyl cellulose (MC) as vehicle. compound was administered orally to nude mice at a dose of 25 mg/kg (micronized sample); format: ADME, organism-based; parameters: dose 25 mg/kg, route oral; conditions: mouse, in vivo, po; summary of the method: as §7
[25] = biological target: T1, Protein farnesyltransferase; experiment: Inhibitory activity against Hras Farnesyltransferase (FPT).; format: protein-complex assay
[26] = Half life was administered by using 0.4% Methyl cellulose (MC) as vehicle to nude mice at a dose of 25mpk; conditions: mouse, in vivo, 25 mg/kg

| Structure (SMILES) | Cmax [2] [µM] | AUC [4] [µg·h/mL] | AUC [5] [µg·h/mL] | Cmax [6] [µM] | half-life [7] [h] | bioavailability [10] [%] | IC50 (NIH-3T3 (Mus musculus) [16]) [µM] | IC50 [17] [µM] | further results |
| --- | --- | --- | --- | --- | --- | --- | --- | --- | --- |
| O=C(CC1CCN(C(=O)c2cc[n+]([O-])cc2)CC1)N1CCC([C@H]2c3ncc(Br)cc3CCc3cc(Cl)cc(Br)c32)CC1 | 9.81 | 13.7 | 15.7 | 19.8 | 1.2 | 115 |  |  | AUC [1]: 2 µg·h/mL; Cmax [3]: 1.07 µM; Cmax [8]: 19.8 µM; AUC [9]: 13.7 µg·h/mL; bioavailability [11]: 14.6% |
| CS(=O)(=O)N1CCC(CC(=O)N2CCC([C@H]3c4ncc(Br)cc4CCc4cc(Cl)cc(Br)c43)CC2)CC1 | 1.3 |  |  | 30 |  |  |  |  | AUC [12]: 950 ng·h/mL; AUC [13]: 9520 ng·h/mL; bioavailability (Mus musculus): 10%; T1/2 [14]: 0.53 h |
| O=C(CC1CCN(C(=O)Cn2cncn2)CC1)N1CCC([C@H]2c3ncc(Br)cc3CCc3cc(Cl)cc(Br)c32)CC1 | 2.15 |  |  | 22.6 | 0.28 | 19.5 | 0.11 | < 0.01 | AUC at 7 h [15]: 1.97 µg·h/mL; AUC at 7 h [18]: 10.1 µg·h/mL |
| CN(C)S(=O)(=O)N1CCC(CC(=O)N2CCC([C@H]3c4ncc(Br)cc4CCc4cc(Cl)cc(Br)c43)CC2)CC1 | 0.49 | 5.95 | 0.1 | 30 | 1.3 | 1.7 | 0.1 | 0.009 | IC50 [19]: 0.0078 µM |
| O=C(CC1CCN(C(=O)c2ccc[n+]([O-])c2)CC1)N1CCC([C@H]2c3ncc(Br)cc3CCc3cc(Cl)cc(Br)c32)CC1 | 16.2 | 62 | 70.1 | 52.3 | 1.42 | 113 |  | 0.007 | AUC [1]: 3.6 µg·h/mL; Cmax [3]: 0.75 µM; bioavailability [20]: 9.28%; AUC [21]: 5.75 µg·h/mL; IC50 (NIH-3T3 (Mus musculus) [22]): 0.165 µM; IC50 [23]: 0.0021 µM; Cmax [8]: 52.3 µM; AUC [9]: 62 µg·h/mL; Cmax [24]: 2.27 µM; bioavailability [11]: 5.81% |
| NC(=O)CN1CCC(CC(=O)N2CCC([C@H]3c4ncc(Br)cc4CCc4cc(Cl)cc(Br)c43)CC2)CC1 | 1.94 | 20.3 | 12.2 | 30 | 4 | 60.2 | 0.07 | 0.006 | IC50 [19]: 0.0021 µM |
| O=C(CC1CCN(CC(=O)N2CCOCC2)CC1)N1CCC([C@H]2c3ncc(Br)cc3CCc3cc(Cl)cc(Br)c32)CC1 |  |  |  |  |  |  | 0.1 | 0.025 | IC50 [19]: 0.0053 µM |
| CCOC(=O)CNC(=O)N1CCC(CC(=O)N2CCC([C@H]3c4ncc(Br)cc4CCc4cc(Cl)cc(Br)c43)CC2)CC1 |  |  |  |  |  |  | 0.31 |  |  |
| NS(=O)(=O)N1CCC(CC(=O)N2CCC([C@H]3c4ncc(Br)cc4CCc4cc(Cl)cc(Br)c43)CC2)CC1 | 3.6 |  |  | 30 |  |  | 0.2 |  | AUC [12]: 5600 ng·h/mL; AUC [13]: 26100 ng·h/mL; bioavailability (Mus musculus): 22%; T1/2 [14]: 1.5 h |
| O=C(CC1CCN(S(=O)(=O)Cc2ccccc2)CC1)N1CCC([C@H]2c3ncc(Br)cc3CCc3cc(Cl)cc(Br)c32)CC1 |  |  |  |  |  |  |  | 0.35 | IC50 [25]: 0.0171 µM |
| CNC(=O)N1CCC(CC(=O)N2CCC([C@H]3c4ncc(Br)cc4CCc4cc(Cl)cc(Br)c43)CC2)CC1 |  |  |  |  |  |  | 0.1 |  |  |
| NCC(=O)N1CCC(CC(=O)N2CCC([C@H]3c4ncc(Br)cc4CCc4cc(Cl)cc(Br)c43)CC2)CC1 | 2.92 |  |  | 80 |  |  |  |  | AUC [12]: 5840 ng·h/mL; AUC [13]: 125000 ng·h/mL; bioavailability (Mus musculus): 4.7%; T1/2 [14]: 1.4 h |
| N#CCC(=O)N1CCC(CC(=O)N2CCC([C@H]3c4ncc(Br)cc4CCc4cc(Cl)cc(Br)c43)CC2)CC1 |  |  |  |  |  |  |  | < 0.01 | AUC [1]: 0.35 µg·h/mL; Cmax [3]: 0.33 µM; IC50 (NIH-3T3 (Mus musculus) [22]): 0.12 µM; half-life [26]: 0.76 h; Cmax [8]: 23.4 µM; AUC [9]: 4.09 µg·h/mL; bioavailability [11]: 8.6% |
